molecular target: T1, Potassium voltage-gated channel subfamily A member 5 (Homo sapiens, UniProt P22460); test: Inhibition of human KV1.5 expressed in mouse L929 cells assessed as decrease in ultrarapid potassium current amplitude; type: cell-based; settings: not given
Procedure, shortened: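 Potassium current block was measured in mouse fibroblast L929 cells expressing human KV1.5. IC50 values are means of 2-4 experiments.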

T1 sequence (P22460 whole entry): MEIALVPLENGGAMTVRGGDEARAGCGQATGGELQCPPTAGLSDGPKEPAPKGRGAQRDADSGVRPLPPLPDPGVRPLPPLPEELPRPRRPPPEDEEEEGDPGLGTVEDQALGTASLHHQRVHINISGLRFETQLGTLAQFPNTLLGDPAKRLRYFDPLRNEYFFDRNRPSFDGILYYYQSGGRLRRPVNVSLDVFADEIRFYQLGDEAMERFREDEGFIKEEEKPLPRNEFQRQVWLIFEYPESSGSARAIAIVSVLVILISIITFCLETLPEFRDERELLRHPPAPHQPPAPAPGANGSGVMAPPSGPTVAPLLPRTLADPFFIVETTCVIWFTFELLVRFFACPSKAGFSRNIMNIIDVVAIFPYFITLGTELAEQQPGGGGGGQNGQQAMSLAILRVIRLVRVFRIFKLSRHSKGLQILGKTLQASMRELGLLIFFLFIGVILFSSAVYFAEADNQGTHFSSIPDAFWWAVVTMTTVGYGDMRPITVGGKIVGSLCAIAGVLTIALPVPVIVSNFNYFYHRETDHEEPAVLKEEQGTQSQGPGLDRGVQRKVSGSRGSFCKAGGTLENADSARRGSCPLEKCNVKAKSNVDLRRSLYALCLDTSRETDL

**Q.** With `COc1cccc2c1C(NC[C@]1(c3ccccc3)CC[C@H](Nc3ncccn3)CC1)=NS2(=O)=O` as the molecule, how does the IC50 read?
**A.** 0.047 µM

**Q.** For `CCOP(=O)(NC(=O)O[C@H]1CC[C@](CNC2=NS(=O)(=O)c3cccc(OC)c32)(c2ccccc2)CC1)OCC`, which IC50 is on record?
**A.** > 10 µM

**Q.** With `CCOC(=O)N[C@H]1CC[C@](CNC2=NS(=O)(=O)c3cccc(OC)c32)(c2ccccc2)CC1` as the molecule, how does the IC50 read?
**A.** 0.055 µM

**Q.** With `COc1cccc2c1C(NC[C@]1(c3ccccc3)CC[C@H](OC(=O)NS(=O)(=O)c3ccccc3)CC1)=NS2(=O)=O` as the molecule, how does the IC50 read?
**A.** > 10 µM

**Q.** For `COc1cccc2c1C(NC[C@]1(c3ccccc3)CC[C@H](OC(=O)NCCC(F)(F)F)CC1)=NS2(=O)=O`, which IC50 is on record?
**A.** 0.089 µM

**Q.** For `COc1cccc2c1C(NC[C@]1(c3ccccc3)CC[C@H](N)CC1)=NS2(=O)=O`, which IC50 is on record?
**A.** > 10 µM

**Q.** Which IC50 does the source give for `COc1cccc2c1C(NC[C@]1(c3ccccc3)CC[C@H](OC(=O)Nc3ccc(N(C)C)cc3)CC1)=NS2(=O)=O` here?
**A.** 0.03 µM

**Q.** Which IC50 does the source give for `COc1cccc2c1C(NC[C@]1(c3ccccc3)CC[C@H](n3cnnn3)CC1)=NS2(=O)=O` here?
**A.** 0.032 µM

**Q.** Which IC50 does the source give for `CCN(CC)S(=O)(=O)N[C@H]1CC[C@](CNC2=NS(=O)(=O)c3cccc(OC)c32)(c2ccccc2)CC1` here?
**A.** 0.052 µM

**Q.** For `COc1cccc2c1C(NCC(C)(C)c1ccccc1)=NC2=O`, which IC50 is on record?
**A.** 0.034 µM

system: not listed separately; test: Metabolic stability in mouse liver microsomes assessed as compound remaining at 3 uM after 10 mins; type: ADME; settings: read-out: Stability
Procedure, shortened: (§1)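 Parent compound at 3 µM was incubated 10 min in human, rat or mouse liver microsomes with appropriate co-factors. Read-out is percent of parent remaining.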

**Q.** Which remaining at 10 min, 3 µM does the source give for `COc1cccc2c1C(NC[C@]1(c3ccccc3)CC[C@H](Nc3ncccn3)CC1)=NS2(=O)=O` here?
**A.** < 1%

**Q.** For `COc1cccc2c1C(NC[C@]1(c3ccccc3)CC[C@H](OC(=O)NCCC(F)(F)F)CC1)=NS2(=O)=O`, which remaining at 10 min, 3 µM is on record?
**A.** 3%

**Q.** With `COc1cccc2c1C(NC[C@]1(c3ccccc3)CC[C@H](OC(=O)Nc3ccc(N(C)C)cc3)CC1)=NS2(=O)=O` as the molecule, how does the remaining at 10 min, 3 µM read?
**A.** < 1%

**Q.** For `COc1cccc2c1C(NC[C@]1(c3ccccc3)CC[C@H](n3cnnn3)CC1)=NS2(=O)=O`, which remaining at 10 min, 3 µM is on record?
**A.** 56%

**Q.** With `CCN(CC)S(=O)(=O)N[C@H]1CC[C@](CNC2=NS(=O)(=O)c3cccc(OC)c32)(c2ccccc2)CC1` as the molecule, how does the remaining at 10 min, 3 µM read?
**A.** < 1%

**Q.** For `COc1cccc2onc(NCC(C)(C)c3ccccc3)c12`, which remaining at 10 min, 3 µM is on record?
**A.** 11%

molecular target: T1, Potassium voltage-gated channel subfamily A member 5; test: Inhibition of human KV1.5 expressed in mouse L929 cells assessed as decrease in ultrarapid potassium current amplitude relative to control; type: cell-based; set-up: concentration or dose not given beside the values; settings: concentration not given here
Procedure, shortened: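 Potassium current block in mouse fibroblast L929 cells expressing human Kv1.5. IC50 values are means of 2-4 experiments.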

**Q.** Which inhibition does the source give for `CCOP(=O)(NC(=O)O[C@H]1CC[C@](CNC2=NS(=O)(=O)c3cccc(OC)c32)(c2ccccc2)CC1)OCC` here?
**A.** 13%

**Q.** With `COc1cccc2c1C(NC[C@]1(c3ccccc3)CC[C@H](OC(=O)NS(=O)(=O)c3ccccc3)CC1)=NS2(=O)=O` as the molecule, how does the inhibition read?
**A.** 1%

**Q.** For `COc1cccc2c1C(NC[C@]1(c3ccccc3)CC[C@H](N)CC1)=NS2(=O)=O`, which inhibition is on record?
**A.** 5%

system: not listed separately; test: Metabolic stability in human liver microsomes assessed as compound remaining at 3 uM after 10 mins; type: ADME; settings: read-out: Stability; procedure, shortened: as §1

**Q.** For `COc1cccc2c1C(NC[C@]1(c3ccccc3)CC[C@H](Nc3ncccn3)CC1)=NS2(=O)=O`, which remaining at 10 min, 3 µM is on record?
**A.** 6%

**Q.** For `CCOC(=O)N[C@H]1CC[C@](CNC2=NS(=O)(=O)c3cccc(OC)c32)(c2ccccc2)CC1`, which remaining at 10 min, 3 µM is on record?
**A.** 55%

**Q.** For `COc1cccc2c1C(NC[C@]1(c3ccccc3)CC[C@H](OC(=O)NCCC(F)(F)F)CC1)=NS2(=O)=O`, which remaining at 10 min, 3 µM is on record?
**A.** < 1%

**Q.** With `COc1cccc2c1C(NC[C@]1(c3ccccc3)CC[C@H](OC(=O)Nc3ccc(N(C)C)cc3)CC1)=NS2(=O)=O` as the molecule, how does the remaining at 10 min, 3 µM read?
**A.** 2%

**Q.** Which remaining at 10 min, 3 µM does the source give for `COc1cccc2c1C(NC[C@]1(c3ccccc3)CC[C@H](n3cnnn3)CC1)=NS2(=O)=O` here?
**A.** 56%

**Q.** With `CCN(CC)S(=O)(=O)N[C@H]1CC[C@](CNC2=NS(=O)(=O)c3cccc(OC)c32)(c2ccccc2)CC1` as the molecule, how does the remaining at 10 min, 3 µM read?
**A.** < 1%

**Q.** Which remaining at 10 min, 3 µM does the source give for `COc1cccc2c1C(NCC(C)(C)c1ccccc1)=NC2=O` here?
**A.** 99%

**Q.** For `COc1cccc2onc(NCC(C)(C)c3ccccc3)c12`, which remaining at 10 min, 3 µM is on record?
**A.** 7%

system: not listed separately; test: Metabolic stability in rat liver microsomes assessed as compound remaining at 3 uM after 10 mins; type: ADME; settings: read-out: Stability; procedure, shortened: as §1

**Q.** With `COc1cccc2c1C(NC[C@]1(c3ccccc3)CC[C@H](Nc3ncccn3)CC1)=NS2(=O)=O` as the molecule, how does the remaining at 10 min, 3 µM read?
**A.** < 1%

**Q.** With `CCOC(=O)N[C@H]1CC[C@](CNC2=NS(=O)(=O)c3cccc(OC)c32)(c2ccccc2)CC1` as the molecule, how does the remaining at 10 min, 3 µM read?
**A.** 19%

**Q.** With `COc1cccc2c1C(NC[C@]1(c3ccccc3)CC[C@H](OC(=O)NCCC(F)(F)F)CC1)=NS2(=O)=O` as the molecule, how does the remaining at 10 min, 3 µM read?
**A.** < 1%

**Q.** With `COc1cccc2c1C(NC[C@]1(c3ccccc3)CC[C@H](OC(=O)Nc3ccc(N(C)C)cc3)CC1)=NS2(=O)=O` as the molecule, how does the remaining at 10 min, 3 µM read?
**A.** < 1%

**Q.** Which remaining at 10 min, 3 µM does the source give for `COc1cccc2c1C(NC[C@]1(c3ccccc3)CC[C@H](n3cnnn3)CC1)=NS2(=O)=O` here?
**A.** 19%

**Q.** Which remaining at 10 min, 3 µM does the source give for `CCN(CC)S(=O)(=O)N[C@H]1CC[C@](CNC2=NS(=O)(=O)c3cccc(OC)c32)(c2ccccc2)CC1` here?
**A.** < 1%

**Q.** For `COc1cccc2c1C(NCC(C)(C)c1ccccc1)=NC2=O`, which remaining at 10 min, 3 µM is on record?
**A.** 43%

**Q.** Which remaining at 10 min, 3 µM does the source give for `COc1cccc2onc(NCC(C)(C)c3ccccc3)c12` here?
**A.** 13%

Reference: ChEMBL document CHEMBL3621160, “Pseudosaccharin amines as potent and selective KV1.5 blockers” (Bioorg Med Chem Lett, 2015)
